From ChEMBL document CHEMBL4616675, “Discovery of 6-Phenylhexanamide Derivatives as Potent Stereoselective Mitofusin Activators for the Treatment of Mitochondrial Diseases” (J Med Chem, 2020) come the findings set out here.

Values after ≈ are worked out from the molar mass of the structure shown.

As a reminder, the half-life is the time in which the quantity being followed falls by half. Read a low half-life as fast loss. For orientation: Cmax means the highest concentration seen after dosing. What is called Vd is the apparent volume that relates the amount in the body to the concentration in plasma or blood. Lower therefore signals confinement near the circulation.

The nature of data set [1]: Half life in human liver microsomes at 1 uM by LC-MS/MS analysis. Type of data set: ADME, Microsome. The following applies: for t1/2: microsomes, 1 µM; for half-life at 1 µM: liver microsomes. For orientation: Liver microsomes are a subcellular fraction often used to study metabolism.
Data set [2] can be described thus: Half life in mouse liver microsomes at 1 uM by LC-MS/MS analysis. The data set is classed as ADME, Microsome. The following applies: for t1/2: microsomes, 1 µM; for half-life at 1 µM: liver microsomes.
Data set [3] can be described thus: Half life in CD1 mouse plasma at 10 mg/kg, iv by LC-MS/MS analysis. The data set is classed as ADME, organism-based. The following applies: for t1/2: mouse, in vivo; for half-life: CD1, mouse, plasma.
The nature of data set [4]: Half life in CD1 mouse brain at 10 mg/kg, iv by LC-MS/MS analysis. Type of data set: ADME, organism-based.
Data set [5] can be described thus: Cmax in CD1 mouse plasma at 10 mg/kg, iv by LC-MS/MS analysis. The following applies: in vivo. Type of data set: ADME, organism-based. The arrangement: dose 10 mg/kg, route intravenous.
Data set [6] is described as follows: Cmax in CD1 mouse brain at 10 mg/kg, iv by LC-MS/MS analysis. The data set is classed as ADME, organism-based. The arrangement: dose 10 mg/kg, route intravenous.
Data set [7] in a line: AUC in CD1 mouse plasma at 10 mg/kg, iv by LC-MS/MS analysis. The data set is classed as ADME, organism-based. The following applies: in vivo.
The nature of data set [8]: AUC in CD1 mouse brain at 10 mg/kg, iv by LC-MS/MS analysis. Type of data set: ADME, organism-based. The following applies: in vivo.
Data set [9] can be described thus: Ratio of drug level in brain to plasma in CD1 mouse at 10 mg/kg, iv by LC-MS/MS analysis. The data set is classed as ADME, organism-based. In a few lines: (§1)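 Male CD-1 mice, 7–9 weeks, 15 per compound; single tail-vein dose of 10 mg/kg from a 2 mg/ml solution in 10% DMSO/90% (30% HP-β-CD). Plasma and brain sampled at increasing times, assayed in duplicate by LC-MS/MS. Parameters from non-compartmental analysis; mean of at least 3 mice per condition.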

Data set [10] can be described thus: Drug level in CD1 mouse brain at 10 mg/kg, iv after 1 hr by LC-MS/MS analysis. The data set is classed as ADME, organism-based. The following applies: read-out: Drug uptake. In a few lines:
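Male CD-1 mice, 7–9 weeks old, given a single 10 mg/kg tail-vein dose. Compound formulated at 2 mg/ml in 10% DMSO/90% (30% HP-β-CD). Plasma and brain sampled at intervals after dosing and analysed in duplicate by LC-MS/MS. Parameters derived by non-compartmental analysis. Values are means of at least 3 mice per condition; 15 mice per compound.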

Data set [11] in a line: Volume of distribution in CD1 mouse at 10 mg/kg, iv by LC-MS/MS analysis. The data set is classed as ADME, organism-based. The following applies: in vivo. The essentials:
as §1

The nature of data set [12]: Stability in human plasma at 2 uM after 120 mins by LC-MS/MS analysis relative to control. The data set is classed as ADME, cell-free. The following applies: read-out: Stability. In a few lines: (§2)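 Compounds at 2 µM in clarified freeze-thawed plasma, sampled at 0, 10, 30, 60 and 120 min. Supernatants after protein precipitation analysed by LC-MS/MS; the 120 min value is reported. Run in duplicate.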

Data set [13] in a line: Stability in mouse plasma at 2 uM after 120 mins by LC-MS/MS analysis relative to control. The following applies: read-out: Stability. Type of data set: ADME, cell-free. In a few lines:
as §2

Data set [14] is described as follows: Kinetic solubility in pH 7.4 aqueous solution incubated for 24 hrs by UV spectroscopy. The following applies: read-out: Kinetic_solubility. Type of data set: physicochemical.

Turning to `O=C(CCCCCc1ccncn1)NC1CCC(O)CC1` (configuration not stated), the t1/2 in [1] and in [2] was above 145 min in each case.

As to `O=C(NCCCc1nnc(C2CC2)n1-c1ccccc1)NC1CCOCC1`, the t1/2 in [1] was above 145 min; in data set [2], 91 min; in data set [3] it was 11.4 min.

Regarding `CC1CCCCC1NC(=O)NCCCc1nnc(-c2ccccc2)n1C` (configuration not stated), the t1/2 is on record as 43 min in data set [1] and 6 min in [2].

In the case of `CC1CCCCC1NC(=O)NCCc1nnc(-c2ccccc2)n1C` (configuration not stated), the t1/2 in data set [1] stood at 8 min; in [2] it was 28 min.

Take `O=C(CCCCCc1ccncc1)NC1CCC(O)CC1` (configuration not stated): the t1/2 in data set [1] and in data set [2] was above 145 min throughout.

In the case of `O=C(NCCCCc1ccccc1)NC1CCNCC1`, the results for the t1/2 in [1] and in data set [2] were above 145 min and 137.5 min, respectively.

In the case of `CC1CCCCC1NC(=O)NCCCCc1ccccc1` (configuration not stated), the t1/2 is 13.3 min in data set [1] and 1.9 min in [2].

Turning to `O=C(CCCCCc1ccccn1)NC1CCC(O)CC1` (configuration not stated), the t1/2 in data set [1] and in data set [2] was above 145 min throughout.

Regarding `CC1CC(O)CCC1NC(=O)NCCCCc1ccccc1` (configuration not stated), the t1/2 was 40.1 min in data set [1] and 24.2 min in data set [2]. Moreover, the half-life in data set [3] was 38.4 min; in data set [4], 97.2 min. Further, the Cmax in [5] turned out to be 3647 ng/mL; in data set [6] it was 366 ng/g. Further, the figures for the AUC in [7] and in [8] were 2564 ng·h/mL and 207 ng·h/g, respectively. In data set [9], the BPR is 0.081. Moreover, the concentration at 1 h in data set [10] is below 30 ng/g. This compound showed a Vd in [11] of 2 L/kg.

With `O=C(CCCCOc1ccccc1)N[C@H]1CC[C@H](O)CC1`, the t1/2 in [1] and in data set [2] was above 145 min each time.

With `CC1CCCCC1NC(=O)NCCCc1nnc(C2CC2)n1-c1ccccc1` (configuration not stated), the values for the remaining at 2 h, 2 µM in data set [12] and in [13] were 95% and 100%, respectively. Moreover, the t1/2 in data set [1] was determined as 6 min; in data set [2], 2 min; in data set [3], 12.6 min. Moreover, the solubility kinetic at 24 h in data set [14] is above 200 µM.

`O=C(COCCCc1ccccc1)N[C@H]1CC[C@H](O)CC1`: the t1/2 in data set [1] and in data set [2] was above 145 min each time.

Regarding `CC1CCCCC1NC(=O)NCCCc1nnc(C2CC2)n1-c1ccc(F)cc1` (configuration not stated), the t1/2 in [1] amounted to 5 min; in data set [2] it was 1 min.

Regarding `O=C(CCCCCc1ccccc1)NC1CCOCC1`, the results for the t1/2 in data set [1] and in data set [2] were 53.6 min and 9.9 min, respectively.

In the case of `O=C(NCCCCc1ccccc1)NC1CCC(O)CC1` (configuration not stated), the t1/2 in [1] and in [2] was above 145 min each time. The values for the half-life in [3] and in data set [4] were 69 min and 104 min, respectively. The Cmax is 6100 ng/mL in data set [5] and 1270 ng/g in data set [6]. Moreover, the results for the AUC in data set [7] and in data set [8] were 4860 ng·h/mL and 829 ng·h/g, respectively. Moreover, in [9], the BPR was 0.171. The concentration at 1 h in data set [10] was below 120 ng/g. Besides, the Vd in data set [11] stood at 2 L/kg.

Turning to `CCn1c(CCCNC(=O)NC2CCOCC2)nnc1C1CC1`, the t1/2 in data set [1] is above 145 min; in data set [2] it was above 145 min; in data set [3], 22.8 min.

On to `O=C(NCCCc1nnc(C2CC2)n1-c1ccc(F)cc1)NC1CCC(F)CC1` (configuration not stated), for which the t1/2 in [1] turned out to be 62 min; in data set [2], 17 min.

Turning to `CC1CCCCC1NC(=O)NCCOc1nnc(C2CC2)n1-c1ccccc1` (configuration not stated), the remaining at 2 h, 2 µM in [12] turned out to be 98%; in data set [13] it was 84%. Besides, the values for the half-life at 1 µM in data set [1] and in [2] were 8 min and 3 min, respectively. Moreover, the solubility kinetic at 24 h in data set [14] is 24 µM (≈ 9.2 µg/mL).

Turning to `O=C(CCOCCc1ccccc1)N[C@H]1CC[C@H](O)CC1`, the t1/2 in data set [1] and in data set [2] was above 145 min each time.

For the compound `O=C(CCCCCc1cccnc1)NC1CCC(O)CC1` (configuration not stated), the t1/2 is above 145 min in data set [1] and 125.3 min in data set [2].

Take `NC1CCC(NC(=O)CCCCCc2ccccc2)CC1` (configuration not stated): the t1/2 in [1] is recorded as 23.7 min; in [2] it was 111.9 min.

In the case of `CC1CCCCC1NC(=O)NCCSc1nnc(C2CC2)n1-c1ccccc1` (configuration not stated), the remaining at 2 h, 2 µM worked out at 95% in [12] and 94% in [13]. For the same compound, the t1/2 in data set [1] is listed as 3 min; in data set [2] it was 1 min. Besides, the solubility kinetic at 24 h in data set [14] amounted to 67 µM (≈ 26.8 µg/mL).

`O=C(CCCCCc1ccccc1)NC1CCC(F)(F)CC1`: the figures for the half-life at 1 µM in [1] and in [2] were 10.2 min and 2.8 min, respectively.

As to `O=C(CCCOCc1ccccc1)N[C@H]1CC[C@H](O)CC1`, the t1/2 in [1] and in data set [2] was above 145 min each time.

Regarding `CC1CCC(NC(=O)CCCCCc2ccccc2)CC1` (configuration not stated), the t1/2 turned out to be 7 min in [1] and 1.4 min in data set [2].

For the compound `O=C(N[C@H]1CC[C@H](O)CC1)OCCCCc1ccccc1`, the t1/2 is listed as 131.3 min in data set [1] and 48.9 min in data set [2].
